What is called MIC is the smallest concentration in the dilution series that meets the test's criterion for growth inhibition. A higher MIC goes with a need for much substance. In general, EC50 refers to the concentration needed to bring the measured effect to its halfway point. A high value points to a less potent agent.

≈ marks a conversion by molar mass, not a printed value.

Experiment [1] deals with Mycobacterium tuberculosis. Nature of the experiment: Antimycobacterial activity against Mycobacterium tuberculosis H37Rv. It counts as functional. The procedure, abridged: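 Read-out is the minimum inhibitory concentration (MIC). Crude extracts are expressed in μg mL−1 and isolated constituents in μM. Isonicotinylhydrazine and rifampicin served as reference controls.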

The test system of the next experiment is MDA-MB-231. Nature of the experiment: Cytotoxicity against human MDA-MB-231 cells. Format: functional, cell-based.

Turning to `CO[C@H]1/C=C/O[C@@]2(C)Oc3c(C)c(O)c4c(O)c(c(/C=N/N5CCN(C)CC5)c(O)c4c3C2=O)NC(=O)/C(C)=C\C=C\[C@H](C)[C@H](O)[C@@H](C)[C@@H](O)[C@@H](C)[C@H](OC(C)=O)[C@@H]1C` [RIFAMPIN], the minimal inhibitory concentration (MIC) in experiment [1] was 0.09 µM (≈ 0.0741 µg/mL).
In turn, `COc1c(CC=C(C)C)cc([C@@H]2CC(=O)c3c(O)cc(O)cc3O2)cc1CC=C(C)C` had an MIC in experiment [1] of 49.5 µM (≈ 20.9 µg/mL). For the same molecule, in the experiment on MDA-MB-231, the half-maximal effective concentration (EC50) was 21.6 µM.
In experiment [1], `CC1(C)C=Cc2c(cc3occ(-c4ccc(O)cc4O)c(=O)c3c2O)O1` had a minimum inhibitory concentration (MIC) of 90.9 µM (≈ 32 µg/mL). The molecule also displayed a half-maximal effective concentration (EC50) in the experiment with MDA-MB-231 of 16.9 µM.
The molecule `COc1cc2c(cc1CC=C(C)C)[C@@H]1Oc3cc(O)ccc3[C@@H]1CO2` showed a minimal inhibitory concentration (MIC) in experiment [1] of 90.8 µM (≈ 30.7 µg/mL).
For `COc1ccc(-c2cc(=O)c3c(OC)c(OC)c(OC)cc3o2)cc1`, the MIC in experiment [1] turned out to be 93.5 µM (≈ 32 µg/mL). A half-maximal effect in the experiment on MDA-MB-231 (EC50) was put at 292 µM.
In the same order, the values of `COc1ccc(-c2coc3cc(O)cc(O)c3c2=O)cc1CC=C(C)C` are 36.9 µM (≈ 13 µg/mL) and 27.9 µM.
For `COc1ccc(-c2coc3cc(O)cc(O)c3c2=O)cc1OC` the same measures were 102 µM (≈ 32 µg/mL) and 31.8 µM.
For `COc1cc(OC)c([C@@H]2COc3cc4c(c(O)c3C2=O)C=CC(C)(C)O4)cc1OC` the same measures were 67.6 µM (≈ 27.9 µg/mL) and 58 µM.
In experiment [1], `COc1cc(-c2coc3cc(O)cc(O)c3c2=O)cc(OC)c1OC` yielded a minimum inhibitory concentration (MIC) of 93 µM (≈ 32 µg/mL). Besides, the EC50 with MDA-MB-231 turned out to be 29 µM.
For `COc1cc(OC)c(C2COc3cc(O)cc(O)c3C2=O)cc1OC` (stereo not given) the same measures were 92.5 µM (≈ 32 µg/mL) and 275 µM.
In experiment [1], `NNC(=O)c1ccncc1` [ISONIAZID] showed an MIC of 0.3 µM (≈ 0.0411 µg/mL).
The molecule `COc1ccc(/C=C/C(=O)c2c(O)cc(OC)c(OC)c2OC)cc1` yielded an MIC in experiment [1] of 92.9 µM (≈ 32 µg/mL). For the same molecule, the half-maximal effective concentration (EC50) in the experiment on MDA-MB-231 was determined as 291 µM.
For `C=C(C)/C=C/c1cc(-c2coc3cc(O)cc(O)c3c2=O)cc(O)c1OC` the same measures were 87.4 µM (≈ 32 µg/mL) and 13 µM.
For `COc1cc(-c2coc3cc(O)cc(O)c3c2=O)cc(CC=C(C)C)c1OC` the same measures were 77.2 µM (≈ 29.5 µg/mL) and 49.4 µM.
Consider `COc1ccc([C@@H]2CC(=O)c3c(cc(OC)c(OC)c3OC)O2)cc1`, for which, in experiment [1], the minimum inhibitory concentration (MIC) stood at 92.9 µM (≈ 32 µg/mL). In the experiment on MDA-MB-231, this molecule registered a half-maximal effective concentration (EC50) of 291 µM.
Molecule `COc1ccc([C@@H]2CC(=O)c3c(cc(OC)c(O)c3OC)O2)cc1` [HAMILTONE A] returned an MIC in experiment [1] of 96.9 µM (≈ 32 µg/mL). Moreover, in the experiment on MDA-MB-231, the half-maximal effective concentration (EC50) came to 201 µM.
Molecule `CC(C)=CCc1cc([C@@H]2CC(=O)c3c(O)cc(O)cc3O2)cc(CC=C(C)C)c1O` [ABYSSINONE V] showed a minimal inhibitory concentration (MIC) in experiment [1] of 78.3 µM (≈ 32 µg/mL).
In experiment [1], `COc1c(O)cc(-c2coc3cc(O)cc(O)c3c2=O)cc1CC=C(C)C` registered a minimum inhibitory concentration (MIC) of 86.9 µM (≈ 32 µg/mL). The EC50 in the experiment with MDA-MB-231 is 77 µM.
For `COc1ccc(-c2cc(=O)c3c(OC)c(OC)c(OC)cc3o2)cc1OC` [SINENSETIN] the same measures were 85.9 µM (≈ 32 µg/mL) and 269 µM.
As to `C=C(C)[C@@H]1CC[C@]2(C)CC[C@]3(C)[C@H](CC[C@@H]4[C@@]5(C)CC[C@H](O)C(C)(C)[C@@H]5CC[C@]43C)[C@@H]12` [LUPEOL], in the experiment on MDA-MB-231, the EC50 came to 209 µM.

The record behind these values is ChEMBL document CHEMBL4038263, “Flavonoids from Erythrina schliebenii” (J Nat Prod, 2017).
